MrgX1 antag: human MrgX1 receptor antagonism, primary screen | 310,000 tested, 1.3% active | MRGX1-HEK293 calcium flux, Fluo-4, BAM8-22 antagonism; stronger effect = lower value | B-score at 10 µM | Q96LB2;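 active = calcium-response B-score plate-corrected more than 3 library SD below zero, starting fluorescence within 5 deviations, no agonist response on first addition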;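 note: peak minus trough fluorescence over baseline after final BAM8-22 challenge near maximal dose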
Target sequence (Q96LB2 whole entry, looked up): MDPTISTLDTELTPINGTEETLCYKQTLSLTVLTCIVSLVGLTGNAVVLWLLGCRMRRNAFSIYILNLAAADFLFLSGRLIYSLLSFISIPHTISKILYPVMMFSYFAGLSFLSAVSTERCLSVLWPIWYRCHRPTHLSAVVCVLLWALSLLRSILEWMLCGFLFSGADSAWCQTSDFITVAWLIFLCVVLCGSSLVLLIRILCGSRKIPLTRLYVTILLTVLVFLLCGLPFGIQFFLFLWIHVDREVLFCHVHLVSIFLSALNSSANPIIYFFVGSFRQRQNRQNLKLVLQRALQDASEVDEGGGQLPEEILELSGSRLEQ
RGS4 inh: human RGS4 inhibition; P49798; HEK293 M3R/RGS4 inducible, Fluo-4 calcium flux; stronger effect = higher value; triggered by carbachol at its EC20; B-score at 10 µM; 310,000 tested, 0.45% active; AID 463165;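 active = B-score, a plate-corrected calcium signal, over three deviations above library mean, with baseline fluorescence within five deviations of library mean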;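 note: RGS4 expression induced by doxycycline in cells with stable M3 receptor; B-score is computed from the integrated fluorescence ratio over baseline after carbachol; higher B-score means a larger calcium signal and so more RGS4 inhibition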
Target sequence (P49798 whole entry, looked up): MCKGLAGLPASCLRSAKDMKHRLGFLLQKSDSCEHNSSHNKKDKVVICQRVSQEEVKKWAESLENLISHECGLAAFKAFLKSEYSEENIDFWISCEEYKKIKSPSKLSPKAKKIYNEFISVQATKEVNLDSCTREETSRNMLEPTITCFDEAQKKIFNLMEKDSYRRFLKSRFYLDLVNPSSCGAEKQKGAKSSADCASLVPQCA
MrgX1 ag: activates human MrgX1 receptor signaling | Q96LB2 | MrgX1-HEK293 cells, Fluo-4 calcium fluorescence, agonist mode; stronger effect = higher value | B-score at 10 µM | 310,000 tested, 0.44% active;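 active = calcium response B-score plate-corrected fluorescence ratio at least 3 library SD, with starting fluorescence B-score inside 5 SD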
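Material: HEK293 cells stably expressing human MrgX1 receptor | Quantity: 15,000 cells per well | Times: Cells plated overnight, dye loaded 0.5 h 37 °C, 0.5 h room temperature | Measured by: Kinetic Fluo-4 NW fluorescence of intracellular calcium | Control set: Positive and negative controls per plate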
MrgX1 PAM: human MrgX1 positive allosteric modulation, primary screen; MrgX1-HEK293, Fluo-4 calcium flux, FDSS; stronger effect = higher value; B-score at 10 µM; 310,000 tested, 0.63% active; AID 588675;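 active = plate-corrected calcium response at least 3 library SD above typical, normal starting fluorescence, not activating the receptor alone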;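 note: compound read alongside a low EC10 to EC30 dose of BAM8-22 agonist; peak minus trough fluorescence over baseline measured at the second addition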
RGS4 pot: potentiators or activators of RGS4; HEK293 M3R/inducible RGS4, carbachol calcium flux Fluo4; stronger effect = lower value; AID 463111; 310,000 tested, 0.92% active; B-score at 10 µM;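 active = B-score of the integrated calcium signal more than 4 SD below the library mean, with starting fluorescence not abnormally high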;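 note: negative B-score means reduced calcium response which marks RGS4 activation or potentiation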
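Assay system: HEK293 FlpIn-TREx cells, stable M3R, doxycycline-inducible RGS4 / Probe or stimulus: carbachol, ECmax concentration / Times: overnight RGS4 induction, 30 min dye load 37 °C, 20 min compound RT / Signal: kinetic calcium fluorescence imaging with Fluo4-AM dye, 2 µM / Measure: Agonist-evoked peak-minus-minimum fluorescence over baseline, integrated ratio, B score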
Active calls of the source: *; i = inactive; . = no result shown. Sampled rows, rich in hits. Any-hit rate of the full collection: about 3.5%.

SMILES | MrgX1 antag | RGS4 inh | MrgX1 ag | MrgX1 PAM | RGS4 pot
COC(=O)C/C(N)=C(\C#N)C(=O)OC | i | i | i | i | i
FC(F)(F)c1nc2ccccc2n1CCNc1nc(CN2CCCCC2)cs1 | i | i | i | i | i
O=C(O)/C=C/C(=O)NCc1ccccn1 | -6.7* | i | i | i | i
Cc1ccc(C)c(Oc2cc(NN3CCCCC3)c([N+](=O)[O-])cc2[N+](=O)[O-])c1 | i | i | i | i | i
O=C(NCc1cc([N+](=O)[O-])ccc1O)c1cc(-c2ccncc2)nc2ccccc12 | i | i | i | i | -9.1*
N#Cc1c(-n2cccc2/C=N/O)sc2c1CCCC2 | i | i | 32* | i | i
COc1ccc2nc(NC(=O)C3CCCO3)sc2c1 (configuration not stated) | i | i | i | i | i
O=C(Nc1ccc(O)cc1)c1ccc2c(c1)C(=O)N(N1C(=O)c3ccccc3C1=O)C2=O | -5.8* | i | i | i | i
C#CCOCCOCCOCCNc1nc(N2CCN(C(=O)CCCCCCCCCCNC(=O)Cn3cc(C[C@@H](C)O)nn3)CC2)nc(N2CCN(C(=O)CCCCCCCCCCNC(=O)[C@@H]([C@H](C)O)n3cc(C)nn3)CC2)n1 | i | . | i | i | .
C#CCOCCOCCOCCNc1nc(N2CCN(C(=O)CCCCCCCCCCNC(=O)Cn3cc(CCCCCN)nn3)CC2)nc(N2CCN(C(=O)CCCCCCCCCCNC(=O)[C@@H]([C@H](C)O)n3cc(C)nn3)CC2)n1 | i | . | i | 11* | .
CC1(C)CC(=O)C/C(=N/NC(=O)COc2ccc3ccccc3c2Br)C1 | -8* | i | i | i | i
COc1cc(NC(=O)c2cnc(N)s2)cc(C(=O)Nc2cccc(C(F)(F)F)c2)c1 | i | i | i | i | i
CC1CCCC(NC(=O)C2CCN(S(=O)(=O)c3cccc4nonc34)CC2)C1C (configuration not stated) | i | i | i | i | i
O=[N+]([O-])c1ccc(N=Cc2ccc(Br)c([N+](=O)[O-])c2)cc1 | i | i | 34* | i | i
N#C/C(=C\c1c(N2CCN(Cc3ccccc3)CC2)nc2ccccn2c1=O)S(=O)(=O)c1ccccc1 | i | i | i | i | i
O=C1/C(=C/c2ccc(F)cc2)SC(=S)N1Nc1ncc(C(F)(F)F)cc1Cl | i | i | i | i | -10*
CCC1(CC)Cc2ccccc2C(C2=C(O)CC(C)(C)CC2=O)=N1 | -4.8* | i | i | i | i
O=C(Nc1ccccc1)c1cc2ccccc2c(=O)s1 | -7.8* | i | i | i | i
O=C(NC1CCCC1)C(c1ccccc1F)N(C(=O)c1ccco1)C1CCCC1 (configuration not stated) | i | i | i | i | -7.1*
Oc1c(Br)cc(Br)cc1CNc1cnc2ccccc2c1 | i | i | i | i | i
O=c1c2ccccc2nc(/C=C/c2cccc([N+](=O)[O-])c2)n1CCCO | i | i | i | 7.2* | i
COc1cccc(/C=N/Nc2nc3ccccc3n3cnnc23)c1O | i | i | i | i | -7.1*
O=[N+]([O-])c1ccc(Oc2ccc(S(=O)(=O)Nc3ccccc3)cc2)cc1 | i | i | i | i | i
CCN(CC(=O)NCc1cccs1)C(=O)C1CC(=O)N(c2ccc(OC)cc2OC)C1 (configuration not stated) | -4.8* | i | i | i | i
COc1ccc(CN2CCc3cc(OC)c(OC)cc3C2)cc1O | i | i | i | i | i
SMILES | MrgX1 antag | RGS4 inh | MrgX1 ag | MrgX1 PAM | RGS4 pot
O=C1C=C(N2CCCCCC2)C(=O)N1c1ccc(Cl)cc1 | i | i | i | i | -7*
O=C(Nc1nc(-c2cc(F)ccc2F)cs1)C1=COCCO1 | -5.1* | i | i | i | i
COc1ccc(CC2=CC(=O)c3ccccc3C2=O)cc1 | i | 6.2* | i | i | i
CN1C2CCC1/C(=C\c1ccc(F)cc1)C(=O)/C2=C/c1ccc(F)cc1 | i | i | i | 7* | i
COc1ccc(Nc2nc(C)nc3c2nnn3Cc2ccccc2Cl)c(OC)c1 | i | i | i | i | i
COc1ccc(COC(=O)c2cc(S(=O)(=O)N3CCCCC3)ccc2N2CCOCC2)cc1 | i | i | i | i | i
COc1ccc(O[C@H]2C=C[C@@H](c3ccccc3)O[C@@H]2CO/N=C(\C)CCC(=O)OC[C@H]2O[C@H](c3ccccc3)C=C[C@@H]2Oc2ccc(OC)cc2)cc1 | -7.2* | i | i | i | i
O=C(/C=C/c1ccc(Br)cc1)c1ccco1 | i | i | i | i | i
Cc1cc(C)nc(SCC(=O)Nc2ccc(S(=O)(=O)Nc3onc(C)c3C)cc2)n1 | i | i | i | i | i
COc1cccc(NC(=O)C(c2ccccc2)N2CCCCC2)c1 (configuration not stated) | i | i | i | i | -7*
Cc1ccc(/C=c2\sc3n(c2=O)CN(c2ccc(Br)cc2)CN=3)o1 | i | i | i | i | i
O=C(O/N=C1/CCSc2ccccc21)c1ccccc1 | i | i | i | 8.9* | i
O=c1c2ccccc2nc(-c2ccccc2Cl)n1O | i | i | i | i | i
COc1ccc(C(=O)O)cc1S(=O)(=O)NCCc1ccccn1 | i | i | i | i | i
COc1ccc(Cc2nnc(SCC(=O)NC3CCCC3)o2)cc1 | i | i | i | i | i
Cc1ccc(S(=O)(=O)Nc2ccccc2F)cc1C(=O)NCCCN1CCCC1=O | i | i | i | i | i
Cc1nn(CC(=O)N2CCN(Cc3ccccc3)CC2)c(=O)c2ccccc12 | i | i | i | 6.9* | i
CCc1oc(C(=O)OC)cc1CSC(=N)N | i | i | 43* | i | i
COc1ccc(-c2noc(N3CCC(C(=O)N(C)c4ccccc4C)CC3)n2)cc1 | i | i | i | i | i
S=C(NCCC(c1ccccc1)c1ccccc1)Nc1cccc(Cl)c1 | i | i | i | i | -7.6*
CCC(C)NCCCCOc1ccc(C)cc1[N+](=O)[O-] (configuration not stated) | i | i | i | i | i
COC(=O)c1ccc(C(=O)N(C)C2CCCN(Cc3ccccc3F)C2)cc1 (configuration not stated) | i | i | i | i | i
CCCCCCSc1cc(-c2nc3cc(C)ccn3c2NCCCC)ccc1OC | i | i | i | i | i
COc1ccc(C(=O)COC(=O)c2cc(S(=O)(=O)NCc3ccccc3)ccc2O)cc1 | i | i | 26* | i | i

Screening data deposited in PubChem BioAssay by Johns Hopkins Ion Channel Center.
